Activity calls are given as the source filed them.
Experiments:
Aorta [1] = assay: Vasodilating activity in potassium chloride-mediated precontracted guinea pig aorta compound treated every 45 mins by chart recorder analysis; type: functional, tissue-based; conditions: Cavia porcellus, 0.75 h
Procedure, shortened: (§1)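 Guinea pig aortic or pulmonary artery rings held at 19.6 mN resting tension and precontracted with 90 mM KCl. Compound added cumulatively every 45 min after a control period, with relaxation recorded on a chart recorder. Solvent-only effect subtracted. Mean ± SEM of 3–5 experiments; paired Student's t-test.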

[2] = Vasodilating activity in potassium chloride-mediated precontracted guinea pig pulmonary artery compound treated every 45 mins by chart recorder analysis; type: functional, tissue-based, Cavia porcellus; procedure, shortened: as §1
Ileum = assay: Spasmolytic activity in potassium chloride-mediated precontracted guinea pig terminal ileum compound treated every 45 mins by chart recorder analysis; type: functional, tissue-based; conditions: Cavia porcellus, 0.75 h
Procedure, shortened: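 Guinea pig terminal ileum held at 4.9 mN resting tension and precontracted with 60 mM KCl. Compound added cumulatively every 45 min after a control period, with relaxation recorded on a chart recorder. Solvent-only effect subtracted. Stocks in distilled water or DMSO. Mean ± SEM of 3–5 experiments.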

[3] = Inotropic activity in electrically-stimulated guinea pig papillary muscle compound treated every 45 mins by chart recorder analysis; type: functional, tissue-based; conditions: Cavia porcellus, 0.75 h
Procedure, shortened: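 Guinea pig papillary muscles driven electrically at 1 Hz, 3 ms pulses, amplitude 10% above threshold; resting tension 3.92 mN. After a 30 min control period, compound added cumulatively until steady state. Contraction force recorded on a chart recorder; solvent-only effect subtracted. Mean ± SEM of 4–5 experiments; paired t-test.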

Right cardiac atrium = assay: Chronotropic activity in electrically-stimulated guinea pig right atrium compound treated every 45 mins by chart recorder analysis; type: functional, tissue-based; conditions: Cavia porcellus, 0.75 h
Procedure, shortened: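 Isolated guinea pig right atria, resting tension 10.37 mN. After a 30 min control period, compound added cumulatively to the bath until steady state. Rate change recorded on a chart recorder; solvent-only effect subtracted. Stocks in distilled water or DMSO. Mean ± SEM of 4–5 experiments; paired Student's t-test.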

[4] = Stability of the compound in D2O at 20 mg/ml at 20 degC measured over 24 hrs by 1H-NMR spectroscopic analysis; type: physicochemical
Procedure, shortened: (§2)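 Compound dissolved in D2O and kept at 20 °C. 1H NMR spectra taken at 1, 3, 5, 7 and 24 h, in triplicate. Compound-to-degradation-product ratio (%) used to follow hydrolysis. Half-life obtained from an equation fitted to the time-course data. Mean ± SEM of three independent experiments.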

Aorta [5] = assay: Vasodilating activity in potassium chloride-mediated precontracted guinea pig aorta at EC50 compound treated every 45 mins by chart recorder analysis in presence of 30 uM KATP channel inhibitor glibenclamide; type: functional, Cavia porcellus
Aorta [6] = assay: Vasodilating activity in potassium chloride-mediated precontracted guinea pig aorta at EC50 compound treated every 45 mins by chart recorder analysis in presence of 100 uM KATP channel inhibitor glibenclamide; type: functional, Cavia porcellus
[7] = Stability of the compound in D2O assessed as degradation product ratio at 20 mg/ml at 20 degC after 24 hrs by 1H-NMR spectroscopic analysis; type: ADME; procedure, shortened: as §2
[8] = Stability of the compound in D2O assessed as compound remaining at 20 mg/ml at 20 degC after 24 hrs by 1H-NMR spectroscopic analysis; type: physicochemical; conditions: read-out: Stability; procedure, shortened: as §2
[9] = Half life of the compound in D2O at 20 mg/ml at 20 degC by 1H-NMR spectroscopic analysis; type: physicochemical; procedure, shortened: as §2
Aorta [10] = assay: Vasodilating activity in potassium chloride-mediated precontracted guinea pig aorta at EC50 compound incubated in sealed tube filled with distilled water at room temperature for 24 hrs prior to testing by chart recorder analysis; type: functional, tissue-based; conditions: Cavia porcellus
Procedure, shortened: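 Compound dissolved in distilled water and kept sealed at room temperature for 24 h. The solution was then added at a single concentration to guinea pig aortic rings precontracted with 90 mM KCl. Change in contraction force recorded on a chart recorder for 5 min. Mean ± SEM of three experiments.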

Aorta [11] = assay: Vasodilating activity in potassium chloride-mediated precontracted guinea pig aorta at EC50 compound treated every 45 mins by chart recorder analysis in presence of 100 uM eNOS inhibitor nitro-L-arginine; type: functional, tissue-based; conditions: Cavia porcellus

Compound	EC50 (Aorta [1]) [µM]	EC50 [2] [µM]	EC50 (Ileum) [µM]	EC50 [3] [µM]	EC50 (Right cardiac atrium) [µM]	Stability [4]	Ratio [7]	remaining at 24 h, 20 mg/ml [8] [%]	half-life at 20 mg/ml [9] [h]	Activity (Aorta [5]) [%]	Activity (Aorta [6]) [%]	Activity (Aorta [10])	Activity (Aorta [5]; Cavia porcellus)	Activity (Aorta [6]; Cavia porcellus)	Activity (Aorta [11])
CSC(=S)n1ccnc1C	6.3	11	9.5	> 100	> 100	–	–	–	–	–	–	–	–	–	–
CCOC(=S)OCCCN(C)C	> 100	> 100	> 100	> 100	> 100	–	–	–	–	–	–	–	–	–	–
COc1ccc(CSC(=S)n2ccnc2)cc1	13	24	> 100	> 100	> 100	–	–	–	–	–	–	–	–	–	–
CCCOC(=S)OCCCN(C)C	> 100	> 100	> 100	37	> 100	–	–	–	–	–	–	–	–	–	–
CC(=O)OCCSC(=S)n1ccnc1	5.8	24	> 100	77	> 100	–	–	–	–	–	–	–	–	–	–
CCCOC(=S)N1CCN(C)CC1	> 100	> 100	> 100	> 100	> 100	–	–	–	–	–	–	–	–	–	–
C[N+](C)(C)CCOC(=S)OCC[N+](C)(C)C	> 100	> 100	> 100	> 100	> 100	–	–	–	–	–	–	–	–	–	–
CC(C)CN(CC(C)C)C(=S)n1ccnc1	14	26	17	6.5	48	–	–	–	–	–	–	–	–	–	–
O=C(OC1CCCCC1)n1ccnc1	> 100	> 100	> 100	> 100	> 100	–	–	–	–	–	–	–	–	–	–
CCCOC(=S)n1ccnc1	30	100	21	> 100	> 100	–	–	–	–	–	–	–	–	–	–
COc1cc(CSC(=S)n2ccnc2)cc(OC)c1OC	3	7.9	15	27	> 100	–	–	–	–	–	–	–	–	–	–
Cl.S=C(OC1CCCCC1)n1ccnc1	14	24	> 100	> 100	> 100	–	0.09	8	12.3	–	–	inactive	inactive	inactive	inactive
CCCOC(=S)OCCN(C)C	> 100	> 100	> 100	58	> 100	–	–	–	–	–	–	–	–	–	–
Cc1nccn1C(=S)SCc1ccccc1	3.4	13	16	> 100	16	–	–	–	–	–	–	–	–	–	–
S=C(OC1CCCC1)n1ccnc1	36	> 100	16	> 100	> 100	–	–	–	–	–	–	–	–	–	–

Second part, led by results:

EC50 (Aorta [1]) [µM]	EC50 [2] [µM]	EC50 (Ileum) [µM]	EC50 [3] [µM]	EC50 (Right cardiac atrium) [µM]	Stability [4]	Ratio [7]	remaining at 24 h, 20 mg/ml [8] [%]	half-life at 20 mg/ml [9] [h]	Compound	Activity (Aorta [5]) [%]	Activity (Aorta [6]) [%]	Activity (Aorta [10])	Activity (Aorta [5]; Cavia porcellus)	Activity (Aorta [6]; Cavia porcellus)	Activity (Aorta [11])
> 100	> 100	> 100	> 100	> 100	–	–	–	–	CCOC(=S)OCCN(C)C	–	–	–	–	–	–
7.8	6.9	5.7	78	> 100	Stable	–	–	–	CSC(=S)n1ccnc1.Cl	50	50	–	–	–	–
> 100	> 100	> 100	> 100	> 100	–	–	–	–	CC(C)OC(=O)n1ccnc1	–	–	–	–	–	–
> 100	> 100	17	4.3	> 100	–	–	–	–	CCCCOC(=S)OCCCN(C)C	–	–	–	–	–	–
46	> 100	21	> 100	> 100	–	–	–	–	CC(C)OC(=S)n1ccnc1	–	–	–	–	–	–
23	25	26	56	> 100	–	–	–	–	CSC(=S)n1c(C)nc2ccccc21	–	–	–	–	–	–
> 100	> 100	16	5.9	35	–	–	–	–	CCCCCCOC(=S)OCCCN(C)C	–	–	–	–	–	–
16	20	32	> 100	> 100	–	–	–	–	CCOC(=O)CCSC(=S)n1ccnc1	–	–	–	–	–	–
20	63	40	30	> 100	–	–	–	–	S=C(SCc1ccccc1)n1ccnc1	–	–	–	–	–	–
53	19	4.8	> 100	> 100	–	0.35	26	6.5	CCOC(=S)n1ccnc1.Cl	–	–	inactive	–	–	–
> 100	> 100	> 100	> 100	> 100	–	–	–	–	CCOC(=S)N1CCN(C)CC1	–	–	–	–	–	–
> 100	> 100	> 100	> 100	> 100	–	–	–	–	S=C(N1CCCCC1)n1ccnc1	–	–	–	–	–	–
13	23	21	> 100	> 100	–	–	–	–	CCCCOC(=S)n1ccnc1	–	–	–	–	–	–
> 100	> 100	> 100	> 100	> 100	–	–	–	–	CN(C)CCOC(=S)OCCN(C)C	–	–	–	–	–	–

From ChEMBL document CHEMBL3593226, “Discovery of small molecules with vasodilating characteristics and adjustable hydrolytic behavior” (Bioorg Med Chem, 2015)
